Source: ChEMBL document CHEMBL3632616, “Fluorination Patterning: A Study of Structural Motifs That Impact Physicochemical Properties of Relevance to Drug Discovery” (J Med Chem, 2015)
Converted amounts (≈) assume the structure as drawn.

Legend:
[1] = Lipophilicity, Log P of the compound; type: physicochemical; conditions: octanol/water
[2] = Aqueous solubility of the compound at pH 6.5; type: physicochemical
[3] = Intrinsic clearance in human liver microsomes assessed per mg of protein; type: ADME; conditions: read-out: CLH
In short: (§1)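 Compound incubated with liver microsomes (human for line 2, rat for line 3) and its concentration followed at up to 8 successive time points. Intrinsic pseudo-first-order decay rate constant (Clint) taken from linear regression of those concentrations and normalised to microsomal protein. Upper and lower bounds are 95% confidence levels from the regression.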

[4] = Intrinsic clearance in rat liver microsomes assessed per mg of protein; type: ADME; conditions: read-out: CLH; in short: as §1

Row | Structure (SMILES) | logP [1] | solubility [2] | microsomal CLint [3] | microsomal CLint [4]
1 | FCCCc1c[nH]c2ccccc12 | 2.8 |  |  | 
2 | FCC(F)Cc1c[nH]c2ccccc12 (stereo unspecified) | 2.5 | > 1720 µM | 212 µL/min/mg | 142 µL/min/mg
3 | CC(F)(F)Cc1c[nH]c2ccccc12 | 2.8 | 820 µM (≈ 160 µg/mL) | 508 µL/min/mg | 226 µL/min/mg
4 | C[C@@H](F)[C@H](F)Cc1c[nH]c2ccccc12 (racemic) | 2.8 |  |  | 
5 | C[C@H](F)[C@H](F)Cc1c[nH]c2ccccc12 (racemic) | 2.8 |  |  | 
6 | FC[C@@H](F)[C@H](F)Cc1c[nH]c2ccccc12 (racemic) | 2.7 |  |  | 
7 | FC[C@H](F)[C@H](F)Cc1c[nH]c2ccccc12 (racemic) | 2.7 |  |  | 

Second part, the compound after the results:

Row | logP [1] | solubility [2] | microsomal CLint [3] | microsomal CLint [4] | Structure (SMILES)
8 | 3 | 115 µM (≈ 24.1 µg/mL) | 321 µL/min/mg | 584 µL/min/mg | CC(F)(F)CCc1c[nH]c2ccccc12
9 | 3.3 | 200 µM (≈ 31.8 µg/mL) | 513 µL/min/mg | 182 µL/min/mg | CCCc1c[nH]c2ccccc12
10 | 2.9 |  | 372 µL/min/mg | 294 µL/min/mg | FC(F)CCc1c[nH]c2ccccc12
11 | 3.1 | 30 µM (≈ 6.4 µg/mL) | 410 µL/min/mg | 290 µL/min/mg | FC(F)(F)CCc1c[nH]c2ccccc12
12 | 3.1 | 182 µM (≈ 38.1 µg/mL) | 271 µL/min/mg | 644 µL/min/mg | CCC(F)(F)Cc1c[nH]c2ccccc12
13 | 2.8 | 277 µM (≈ 58 µg/mL) | 245 µL/min/mg | 492 µL/min/mg | FCC(F)CCc1c[nH]c2ccccc12 (stereo unspecified)
